From paper PMC7941041 (Biochemistry and Biophysics Reports, 2021)
Square brackets hold non-standard residues; d marks the D form. pS = N[C@@H](COP(=O)(O)O)C(=O)O

T1: human Arc N-lobe (hArc-NL, residues 207–277) (human, UniProt Q7LC44 207-277)
T1 sequence: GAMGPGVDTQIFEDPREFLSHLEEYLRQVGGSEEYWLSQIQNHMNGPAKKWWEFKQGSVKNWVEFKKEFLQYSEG

T2: human Arc C-terminal domain (hArc-CT, residues 206–396, containing both lobes) (human, UniProt Q7LC44 206-396)
T2 sequence: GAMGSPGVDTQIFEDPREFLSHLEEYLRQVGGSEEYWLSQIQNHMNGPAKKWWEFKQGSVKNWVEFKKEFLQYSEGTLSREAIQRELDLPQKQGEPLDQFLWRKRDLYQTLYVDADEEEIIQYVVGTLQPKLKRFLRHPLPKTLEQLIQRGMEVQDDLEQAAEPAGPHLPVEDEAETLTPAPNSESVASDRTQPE

T3: hArc-CT (residues 206–396, containing both lobes) (Homo sapiens, UniProt Q7LC44)
T3 sequence (Q7LC44 206-396): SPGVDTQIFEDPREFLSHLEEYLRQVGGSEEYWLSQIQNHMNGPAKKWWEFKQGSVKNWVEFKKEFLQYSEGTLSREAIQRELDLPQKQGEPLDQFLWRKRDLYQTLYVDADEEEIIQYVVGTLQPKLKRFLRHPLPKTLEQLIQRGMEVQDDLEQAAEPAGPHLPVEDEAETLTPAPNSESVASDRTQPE

T4: hArc-NL (residues 207–277) (Homo sapiens, UniProt Q7LC44)
T4 sequence (Q7LC44 207-277): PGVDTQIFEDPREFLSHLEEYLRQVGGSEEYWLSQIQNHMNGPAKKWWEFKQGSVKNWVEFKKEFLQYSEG

B1: phosphorylated stargazin peptide pStg(phos) (peptide)
peptide: Ac-RIP[pS]YRYR-NH2
SMILES: CC[C@H](C)[C@H](NC(=O)[C@H](CCCNC(=N)N)NC(C)=O)C(=O)N1CCC[C@H]1C(=O)N[C@@H](COP(=O)(O)O)C(=O)N[C@@H](Cc1ccc(O)cc1)C(=O)N[C@@H](CCCNC(=N)N)C(=O)N[C@@H](Cc1ccc(O)cc1)C(=O)N[C@@H](CCCNC(=N)N)C(N)=O

These molecules were tested against T1, human Arc N-lobe (hArc-NL, residues …) (assay: ITC). Conditions: not given.

In order of falling Kd:
1. Ac-MPGCFRMR-NH2 [GKAP repeat 5 peptide]  2390 ± 314 µM
2. Ac-TSPKFRSR-NH2 [GKAP repeat 4 peptide]  714 ± 19 µM
3. Ac-TSPKFRSRNESYMRAMST-NH2 [long GKAP repeat 4 peptide]  426 ± 12 µM
4. Ac-RIPSYRYR-NH2 [stargazin peptide pStg(wt)]  33.6 ± 1.1 µM

In order of falling dH:
1. Ac-TSPKFRSRNESYMRAMST-NH2 [long GKAP repeat 4 peptide]  -7.2 ± 0.2 kcal/mol
2. Ac-MPGCFRMR-NH2 [GKAP repeat 5 peptide]  -8.2 ± 0.3 kcal/mol
3. Ac-TSPKFRSR-NH2 [GKAP repeat 4 peptide]  -10.9 ± 0.4 kcal/mol
4. Ac-RIPSYRYR-NH2 [stargazin peptide pStg(wt)]  -13.1 ± 0.1 kcal/mol
5. B1  -66.5 ± 0.6 kcal/mol

The molecules below were run against T2, human Arc C-terminal domain (hArc-CT, …) (assay: ITC). Conditions: not given.

In order of falling Kd:
1. Ac-TSPKFRSR-NH2 [GKAP repeat 4 peptide]  763 ± 10 µM
2. Ac-TSPKFRSRNESYMRAMST-NH2 [long GKAP repeat 4 peptide]  391 ± 18 µM
3. Ac-RIPSYRYR-NH2 [stargazin peptide pStg(wt)]  80 ± 4 µM
4. Ac-RIPSYRYRYQRRSRSSSRSTE-NH2 [long stargazin peptide pStg(long)]  26.4 ± 1.2 µM

In order of rising dH:
1. Ac-RIPSYRYRYQRRSRSSSRSTE-NH2 [long stargazin peptide pStg(long)]  -20.2 ± 0.2 kcal/mol
2. Ac-RIPSYRYR-NH2 [stargazin peptide pStg(wt)]  -12 ± 0.2 kcal/mol
3. Ac-TSPKFRSR-NH2 [GKAP repeat 4 peptide]  -6.8 ± 0.1 kcal/mol
4. Ac-TSPKFRSRNESYMRAMST-NH2 [long GKAP repeat 4 peptide]  -6.8 ± 0.2 kcal/mol

Each molecule was assayed against T3, hArc-CT (residues 206–396, containing both lobes) (assay: ITC analysis of peptide binding to hArc-CT). Conditions: 20 mM Tris-HCl pH 7.4, 150 mM NaCl, +25 °C, one-site binding model.
In short: (§1)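 Human Arc constructs carried a cleavable His-MBP tag and were expressed in E. coli BL21 with IPTG induction at +30 °C. They were purified by Ni-NTA and size-exclusion chromatography, and TEV cleavage left an N-terminal GAMG. Peptides were N-acetylated and C-amidated. Peptide (2.5–5.0 mM) was titrated into the cell containing protein (0.25–0.5 mM).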

In the case of “Ac-TSPKFRSRNESYMRAMST-NH2 [GKAP-R4(long)]”, the “-TΔS” value is reported as “+2.2 kcal/mol/°”.
In the case of “Ac-RIPSYRYRYQRRSRSSSRSTE-NH2 [pStg(long)]”, the “-TΔS” value is reported as “+14.0 kcal/mol/°”.
In the case of Ac-TSPKFRSR-NH2 [GKAP-R4], the “-TΔS” value is reported as “+2.5 kcal/mol/°”.
In the case of Ac-RIPSYRYR-NH2 [pStg(wt)], the “-TΔS” value is reported as “+6.4 kcal/mol/°”.

In order of falling ΔH:
1. Ac-TSPKFRSRNESYMRAMST-NH2 [GKAP-R4(long)]  -6.8 ± 0.2 kcal/mol
2. Ac-TSPKFRSR-NH2 [GKAP-R4]  -6.8 ± 0.1 kcal/mol
3. Ac-RIPSYRYR-NH2 [pStg(wt)]  -12.0 ± 0.2 kcal/mol
4. Ac-RIPSYRYRYQRRSRSSSRSTE-NH2 [pStg(long)]  -20.2 ± 0.2 kcal/mol

These molecules were tested against T4, hArc-NL (residues 207–277) (assay: ITC analysis of peptide binding to hArc-NL). Conditions: 20 mM Tris-HCl pH 7.4, 150 mM NaCl, +25 °C, one-site binding model.
In short: as §1

With “Ac-TSPKFRSRNESYMRAMST-NH2 [GKAP-R4(long)]” the “-TΔS” value was “+3.1 kcal/mol/°”.
In the case of Ac-TSPKFRSR-NH2 [GKAP-R4], the “-TΔS” value is reported as “+6.6 kcal/mol/°”.
Ac-RIPSYRYR-NH2 [pStg(wt)] was tested, and the “-TΔS” value was “+7.0 kcal/mol/°”.
With Ac-MPGCFRMR-NH2 [GKAP-R5] the “-TΔS” value was “+4.7 kcal/mol/°”.

In order of rising ΔH:
1. Ac-RIPSYRYR-NH2 [pStg(wt)]  -13.1 ± 0.1 kcal/mol
2. Ac-TSPKFRSR-NH2 [GKAP-R4]  -10.9 ± 0.4 kcal/mol
3. Ac-MPGCFRMR-NH2 [GKAP-R5]  -8.2 ± 0.3 kcal/mol
4. Ac-TSPKFRSRNESYMRAMST-NH2 [GKAP-R4(long)]  -7.2 ± 0.2 kcal/mol
